Measurements taken from ChEMBL document CHEMBL1629456, “ApoA-I mimetic peptides promote pre-β HDL formation in vivo causing remodeling of HDL and triglyceride accumulation at higher dose” (Bioorg Med Chem, 2010).
Activity calls are given as the source filed them. No cut-off for these calls is given here. *1 amine or outer side, *2 acyl side, *3 side chain or, on linkers, in order; H or OH if unused. Where a SMILES comes first, the peptide text is derived from it. [ ]: non-standard residue; d: D form. dGly(6-heptenyl) = C=CCCCCC[C@@H](N)C(=O)O; Ala(5-hexenyl) = C=CCCCCC[C@H](N)C(=O)O; dNle(6-vinyl) = C=CCCCC[C@@H](N)C(=O)O; X1 = CCCCCCC[C@H](N[*:1])C(=O)[*:2]

What was measured:
Plasma [1] = assay: Induction of pre-beta HDL formation in human plasma after 2 hrs by ELISA; format: functional, cell-free
Method in brief: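 Increasing peptide concentrations were incubated with normal human plasma at 37 °C for 2 h. Pre-β HDL was quantified by a commercial human pre-β HDL ELISA.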

Mus musculus [2] = assay: Effect on triglyceride level in C57/BL6 mouse at 20 mg/kg, sc after 1 hr; format: functional, organism-based; parameters: dose 20 mg/kg; conditions: C57Bl/6
Method in brief: (§1)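 Male C57Bl/6 mice (≥12 weeks, chow-fed) given peptide subcutaneously in 50 mM mannitol/PBS vehicle. Serum was collected by cardiac puncture at 1 or 3 h, clotted 1 h at room temperature and spun at 10,000g. Serum triglyceride was measured by enzymatic colorimetric assay, with 3–5 animals per dose and time point.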

Mus musculus [3] = assay: Effect on triglyceride level in C57/BL6 mouse at 20 mg/kg, sc after 3 hrs; format: functional, organism-based; parameters: dose 20 mg/kg; conditions: C57Bl/6; method in brief: as §1
Mus musculus [4] = assay: Effect on triglyceride level in C57/BL6 mouse at 60 mg/kg, sc after 1 hr; format: functional, organism-based; parameters: dose 60 mg/kg; conditions: C57Bl/6; method in brief: as §1
[5] = Plasma concentration in C57/BL6 mouse at 60 mg/kg, sc after 3 hrs; format: ADME, organism-based, C57Bl/6; parameters: dose 60 mg/kg, route subcutaneous
Method in brief: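 Male C57Bl/6 mice were dosed subcutaneously with peptide in 50 mM mannitol/PBS. Serum was taken by cardiac puncture, and peptide was measured by LC–MS/MS after acetonitrile protein precipitation.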

[6] = target: Lipoprotein lipase (Bos taurus) (UniProt P11151); assay: Inhibition of Lipoprotein lipase in vitro
[7] = target: Phospholipid-transporting ATPase ABCA1 (Mus musculus, UniProt P41233); assay: Induction of ABCA1-mediated [3H]cholesterol efflux in mouse RAW 264.7 macrophages after 24 hrs
Chain of Phospholipid-transporting ATPase ABCA1 (P41233 whole entry): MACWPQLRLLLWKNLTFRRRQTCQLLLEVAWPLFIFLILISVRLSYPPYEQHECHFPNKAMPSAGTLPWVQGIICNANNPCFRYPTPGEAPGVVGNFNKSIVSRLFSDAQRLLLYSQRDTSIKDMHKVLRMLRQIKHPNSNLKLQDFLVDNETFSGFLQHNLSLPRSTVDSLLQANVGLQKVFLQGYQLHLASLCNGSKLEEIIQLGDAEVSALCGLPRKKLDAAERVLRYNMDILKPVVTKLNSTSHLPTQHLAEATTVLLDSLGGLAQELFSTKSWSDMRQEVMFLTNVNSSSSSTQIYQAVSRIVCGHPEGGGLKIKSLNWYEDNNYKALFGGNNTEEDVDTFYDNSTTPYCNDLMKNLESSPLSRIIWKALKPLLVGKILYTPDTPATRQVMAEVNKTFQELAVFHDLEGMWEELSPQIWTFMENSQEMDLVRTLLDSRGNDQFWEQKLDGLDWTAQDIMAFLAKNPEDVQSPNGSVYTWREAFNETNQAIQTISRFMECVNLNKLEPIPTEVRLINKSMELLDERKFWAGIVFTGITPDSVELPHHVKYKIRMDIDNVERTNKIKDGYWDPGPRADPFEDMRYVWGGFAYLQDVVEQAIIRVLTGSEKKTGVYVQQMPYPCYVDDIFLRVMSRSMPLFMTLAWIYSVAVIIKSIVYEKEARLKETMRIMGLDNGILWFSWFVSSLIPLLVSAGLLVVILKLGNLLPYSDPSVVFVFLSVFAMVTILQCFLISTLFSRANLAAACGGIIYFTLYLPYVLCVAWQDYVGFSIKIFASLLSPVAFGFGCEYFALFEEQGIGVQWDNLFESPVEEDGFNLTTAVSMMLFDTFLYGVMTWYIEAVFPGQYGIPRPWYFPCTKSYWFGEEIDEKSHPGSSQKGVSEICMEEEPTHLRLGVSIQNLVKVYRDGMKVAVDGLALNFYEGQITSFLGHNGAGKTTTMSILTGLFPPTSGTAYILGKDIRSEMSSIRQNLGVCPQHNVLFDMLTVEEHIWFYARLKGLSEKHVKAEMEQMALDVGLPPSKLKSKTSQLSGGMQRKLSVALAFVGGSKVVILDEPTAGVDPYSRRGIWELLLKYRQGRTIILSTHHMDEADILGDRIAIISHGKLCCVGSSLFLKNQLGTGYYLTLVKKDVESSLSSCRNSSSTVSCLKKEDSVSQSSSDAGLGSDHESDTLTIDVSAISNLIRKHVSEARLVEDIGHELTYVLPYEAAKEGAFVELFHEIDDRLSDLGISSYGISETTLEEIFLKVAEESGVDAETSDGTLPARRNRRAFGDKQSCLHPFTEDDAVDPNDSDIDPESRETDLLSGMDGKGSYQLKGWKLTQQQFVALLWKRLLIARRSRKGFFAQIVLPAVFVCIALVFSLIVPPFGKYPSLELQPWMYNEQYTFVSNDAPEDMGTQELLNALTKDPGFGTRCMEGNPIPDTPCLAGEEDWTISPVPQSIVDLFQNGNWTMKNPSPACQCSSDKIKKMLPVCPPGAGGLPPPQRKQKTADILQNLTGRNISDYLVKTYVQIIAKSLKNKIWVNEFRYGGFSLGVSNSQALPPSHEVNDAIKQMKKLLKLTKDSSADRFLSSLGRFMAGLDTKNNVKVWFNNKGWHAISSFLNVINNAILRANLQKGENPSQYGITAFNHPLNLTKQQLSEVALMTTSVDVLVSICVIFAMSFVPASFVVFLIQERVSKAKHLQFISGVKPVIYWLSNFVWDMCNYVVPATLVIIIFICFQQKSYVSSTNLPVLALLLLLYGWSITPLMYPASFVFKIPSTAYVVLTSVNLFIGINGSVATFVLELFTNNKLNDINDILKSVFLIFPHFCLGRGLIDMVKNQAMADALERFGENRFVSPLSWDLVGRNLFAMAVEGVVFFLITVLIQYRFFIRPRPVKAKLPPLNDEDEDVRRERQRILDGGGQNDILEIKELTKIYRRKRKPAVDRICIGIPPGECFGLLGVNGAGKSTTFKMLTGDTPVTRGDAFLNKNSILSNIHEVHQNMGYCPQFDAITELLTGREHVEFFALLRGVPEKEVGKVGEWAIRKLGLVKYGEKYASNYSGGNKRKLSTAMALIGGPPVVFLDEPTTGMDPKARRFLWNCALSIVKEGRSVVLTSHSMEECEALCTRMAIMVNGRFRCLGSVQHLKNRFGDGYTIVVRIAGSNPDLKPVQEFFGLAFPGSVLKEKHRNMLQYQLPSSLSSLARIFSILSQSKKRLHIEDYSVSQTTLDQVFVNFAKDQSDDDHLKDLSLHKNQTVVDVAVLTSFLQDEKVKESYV

Mus musculus [8] = assay: Effect on triglyceride level in C57/BL6 mouse at 60 mg/kg, sc; format: functional, organism-based; parameters: dose 60 mg/kg; conditions: C57Bl/6, TDE = time-dependent effect; method in brief: as §1
Mus musculus [9] = species: Mus musculus; assay: Induction of pre-beta HDL formation in C57/BL6 mouse plasma at 0.25 mg/ml after 2 hrs by FPLC; format: functional; conditions: C57Bl/6
Method in brief: (§2)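 Peptide was added to C57Bl/6 mouse plasma (final 0.25 mg/ml) or human plasma (final 0.5 mg/ml) and incubated at 37 °C. Lipoproteins were fractionated by Superose 6 FPLC in PBS pH 7.4 with 1 mM EDTA. Cholesterol was measured by enzymatic colorimetry and peptide by LC–MS against an internal standard.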

Plasma [10] = assay: Induction of pre-beta HDL formation in human plasma at 0.5 mg/ml after 2 hrs by FPLC; format: functional, cell-free; method in brief: as §2
Plasma [11] = assay: Induction of pre-beta HDL formation in mouse plasma after 2 hrs by ELISA; format: functional, cell-free
Mus musculus [12] = assay: Induction of pre-beta HDL formation in apoe deficient mouse assessed as increase in circulating pre-beta HDL at 60 mg/kg, sc after 2 hrs by FPLC; format: functional, organism-based; parameters: dose 60 mg/kg; conditions: TDE = time-dependent effect
[13] = target: Phospholipid-transporting ATPase ABCA1 (Mus musculus) (UniProt P41233); assay: Induction of ABCA1-mediated [3H]cholesterol efflux in mouse J774 macrophages; conditions: TDE = time-dependent effect
Chain of Phospholipid-transporting ATPase ABCA1 (Mus musculus) (P41233 whole entry): as above
Method in brief: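 Ex vivo serum efflux. J774 macrophages were labeled with [3H]cholesterol for 24 h, then equilibrated 18 h in 0.2% BSA, with or without cpt-cAMP. Cells were incubated 4 h at 37 °C with 2% serum from peptide-dosed apoe-/- mice (60 mg/kg sc). Fractional efflux was media [3H] over total at time zero; ABCA1-dependent efflux = cAMP-treated minus untreated.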

Mus musculus [14] = assay: Induction of hypertriglyceridemia in C57/BL6 mouse at 30 mg/kg, sc by FPLC; format: functional, organism-based; parameters: dose 30 mg/kg; conditions: C57Bl/6
Method in brief: (§3)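 Male C57Bl/6 mice (≥12 weeks, chow-fed) dosed subcutaneously with peptide in vehicle (50 mM mannitol in PBS); serum collected by cardiac puncture at time points post-dose. Serum was pooled (three animals per pool), given protease and lipase inhibitors, filtered, and fractionated by Superose 6 FPLC in PBS pH 7.4 with 1 mM EDTA at 0.2 ml/min. Cholesterol and triglyceride in fractions were measured by enzymatic colorimetry.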

Mus musculus [15] = assay: Induction of hypertriglyceridemia in C57/BL6 mouse at 100 mg/kg, sc by FPLC; format: functional, organism-based; parameters: dose 100 mg/kg; conditions: C57Bl/6; method in brief: as §3
Mus musculus [16] = assay: Increase in VLDL cholesterol level in C57/BL6 mouse at 30 mg/kg, sc by FPLC; format: functional, organism-based; parameters: dose 30 mg/kg; conditions: C57Bl/6; method in brief: as §3
Mus musculus [17] = assay: Increase in VLDL cholesterol level in C57/BL6 mouse at 100 mg/kg, sc by FPLC; format: functional, organism-based; parameters: dose 100 mg/kg; conditions: C57Bl/6; method in brief: as §3
Mus musculus [18] = assay: Increase in VLDL triglyceride level in C57/BL6 mouse at 30 mg/kg, sc by FPLC; format: functional, organism-based; parameters: dose 30 mg/kg; conditions: C57Bl/6; method in brief: as §3
Mus musculus [19] = assay: Increase in VLDL triglyceride level in C57/BL6 mouse at 100 mg/kg, sc by FPLC; format: functional, organism-based; parameters: dose 100 mg/kg; conditions: C57Bl/6; method in brief: as §3
Mus musculus [20] = assay: Effect on TG content in HDL in C57/BL6 mouse at 30 mg/kg, sc after 24 hrs by FPLC; format: functional, organism-based; parameters: dose 30 mg/kg; conditions: C57Bl/6; method in brief: as §3
Mus musculus [21] = assay: Effect on TG content of HDL in C57/BL6 mouse at 100 mg/kg, sc after 24 hrs by FPLC; format: functional, organism-based; parameters: dose 100 mg/kg; conditions: C57Bl/6; method in brief: as §3
Mus musculus [22] = assay: Decrease in HDL cholesterol level in C57/BL6 mouse at 30 mg/kg, sc after 24 hrs by FPLC; format: functional, organism-based; parameters: dose 30 mg/kg; conditions: C57Bl/6; method in brief: as §3
Mus musculus [23] = assay: Decrease in HDL cholesterol level in C57/BL6 mouse at 100 mg/kg, sc after 24 hrs by FPLC; format: functional, organism-based; parameters: dose 100 mg/kg; conditions: C57Bl/6; method in brief: as §3

Compound | concentration at 3 h [5] [µM] | IC50 [6] [µM] | EC50 [7] [µM] | Activity (Plasma [1]) | Activity (Mus musculus [2]) | Activity (Mus musculus [3]) | Activity (Mus musculus [4]) | also measured
C=CCCCCC[C@H](NC(=O)[C@H](CCC(=O)O)NC(=O)[C@H](CC(N)=O)NC(=O)[C@H](CC(C)C)NC(=O)[C@H](CCCCN)NC(=O)[C@H](CCC(=O)O)NC(=O)[C@H](CCCNC(=N)N)NC(=O)[C@@H](CCCCC=C)NC(=O)[C@H](CCC(=O)O)NC(=O)[C@H](CC(=O)O)NC(=O)[C@H](CC(C)C)NC(=O)[C@@H](NC(=O)[C@@H]1CCCN1C(C)=O)C(C)C)C(=O)N[C@@H](CC(C)C)C(=O)N[C@@H](CCC(=O)O)C(=O)N[C@@H](C)C(=O)N[C@@H](CC(C)C)C(=O)N[C@@H](CCCCN)C(=O)N[C@@H](CCC(N)=O)C(=O)N[C@@H](CCCCN)C(=O)N[C@@H](CC(C)C)C(=O)N[C@@H](CCCCN)C(N)=O (Ac-PVLDE[dNle(6-vinyl)]REKLNE[Ala(5-hexenyl)]LEALKQKLK-NH2) |  | 100 |  | Dose-dependent effect | inactive | inactive | inactive | 
Ac-PVLDEFREKLNEELEALKQKLK-NH2 |  | 477 |  | inactive |  |  |  | Activity (Mus musculus [8]): tde
C=CCCCCC[C@H](NC(=O)[C@H](CCC(=O)O)NC(=O)[C@H](CC(N)=O)NC(=O)[C@H](CC(C)C)NC(=O)[C@H](CCCCN)NC(=O)[C@H](CCC(=O)O)NC(=O)[C@H](CCCNC(=N)N)NC(=O)[C@H](CCCCCC=C)NC(=O)[C@H](CCC(=O)O)NC(=O)[C@H](CC(=O)O)NC(=O)[C@H](CC(C)C)NC(=O)[C@@H](NC(=O)[C@@H]1CCCN1C(C)=O)C(C)C)C(=O)N[C@@H](CC(C)C)C(=O)N[C@@H](CCC(=O)O)C(=O)N[C@@H](C)C(=O)N[C@@H](CC(C)C)C(=O)N[C@@H](CCCCN)C(=O)N[C@@H](CCC(N)=O)C(=O)N[C@@H](CCCCN)C(=O)N[C@@H](CC(C)C)C(=O)N[C@@H](CCCCN)C(N)=O (Ac-PVLDE[Ala(5-hexenyl)]REKLNE[Ala(5-hexenyl)]LEALKQKLK-NH2) | 124 | 60 | 0.4 | Dose-dependent effect | inactive | inactive | inactive | Activity (Mus musculus [9]): Active; Activity (Plasma [10]): Active; Activity (Plasma [11]): Dose-dependent effect; Activity (Mus musculus [12]): tde; Activity [13]: tde; Activity (Mus musculus [14]): inactive; Activity (Mus musculus [15]): Active; Activity (Mus musculus [16]): Active; Activity (Mus musculus [17]): Active; Activity (Mus musculus [18]): Active; Activity (Mus musculus [19]): Active; Activity (Mus musculus [20]): inactive; Activity (Mus musculus [21]): inactive; Activity (Mus musculus [22]): Active; Activity (Mus musculus [23]): Active

The next compounds have a lower IC50 [6] than those just listed; values first:

concentration at 3 h [5] [µM] | IC50 [6] [µM] | EC50 [7] [µM] | Compound | Activity (Plasma [1]) | Activity (Mus musculus [2]) | Activity (Mus musculus [3]) | Activity (Mus musculus [4]) | also measured
49 | 40 | 1 | C=CCCCCC[C@H](NC(=O)[C@H](CCC(N)=O)NC(=O)[C@H](CCCCN)NC(=O)[C@H](CC(C)C)NC(=O)[C@H](C)NC(=O)[C@H](CCC(=O)O)NC(=O)[C@H](CC(C)C)NC(=O)[C@H](CCCCCC=C)NC(=O)[C@H](CCC(=O)O)NC(=O)[C@H](CC(N)=O)NC(=O)[C@H](CC(C)C)NC(=O)[C@H](CCCCN)NC(=O)[C@H](CCC(=O)O)NC(=O)[C@H](CCCNC(=N)N)NC(=O)[C@@H](CCCCCC=C)NC(=O)[C@H](CCC(=O)O)NC(=O)[C@H](CC(=O)O)NC(=O)[C@H](CC(C)C)NC(=O)[C@@H](NC(=O)[C@@H]1CCCN1C(C)=O)C(C)C)C(=O)N[C@@H](CC(C)C)C(=O)N[C@@H](CCCCN)C(N)=O (Ac-PVLDE[dGly(6-heptenyl)]REKLNE[Ala(5-hexenyl)]LEALKQ[Ala(5-hexenyl)]LK-NH2) | Dose-dependent effect | inactive | inactive | inactive | 
55 | 21 | 0.9 | C=CCCCCC[C@H](NC(=O)[C@H](CCC(=O)O)NC(=O)[C@H](CC(N)=O)NC(=O)[C@H](CC(C)C)NC(=O)[C@H](CCCCN)NC(=O)[C@H](CCC(=O)O)NC(=O)[C@H](CCCNC(=N)N)NC(=O)[C@@H](CCCCCC=C)NC(=O)[C@H](CCC(=O)O)NC(=O)[C@H](CC(=O)O)NC(=O)[C@H](CC(C)C)NC(=O)[C@H](CCCCCC=C)NC(=O)[C@@H]1CCCN1C(C)=O)C(=O)N[C@@H](CC(C)C)C(=O)N[C@@H](CCC(=O)O)C(=O)N[C@@H](C)C(=O)N[C@@H](CC(C)C)C(=O)N[C@@H](CCCCN)C(=O)N[C@@H](CCC(N)=O)C(=O)N[C@@H](CCCCN)C(=O)N[C@@H](CC(C)C)C(=O)N[C@@H](CCCCN)C(N)=O (Ac-P[Ala(5-hexenyl)]LDE[dGly(6-heptenyl)]REKLNE[Ala(5-hexenyl)]LEALKQKLK-NH2) |  | inactive | inactive | inactive | 
137 | 44 |  | CCCCCCC[C@H](NC(=O)[C@H](CCC(=O)O)NC(=O)[C@H](CC(N)=O)NC(=O)[C@H](CC(C)C)NC(=O)[C@H](CCCCN)NC(=O)[C@H](CCC(=O)O)NC(=O)[C@H](CCCNC(=N)N)NC(=O)[C@H](CCCCCCC)NC(=O)[C@H](CCC(=O)O)NC(=O)[C@H](CC(=O)O)NC(=O)[C@H](CC(C)C)NC(=O)[C@@H](NC(=O)[C@@H]1CCCN1C(C)=O)C(C)C)C(=O)N[C@@H](CC(C)C)C(=O)N[C@@H](CCC(=O)O)C(=O)N[C@@H](C)C(=O)N[C@@H](CC(C)C)C(=O)N[C@@H](CCCCN)C(=O)N[C@@H](CCC(N)=O)C(=O)N[C@@H](CCCCN)C(=O)N[C@@H](CC(C)C)C(=O)N[C@@H](CCCCN)C(N)=O (Ac-PVLDE[X1]REKLNE[X1]LEALKQKLK-NH2) |  | inactive | inactive | inactive | 
